Calls of active or inactive are those of the source.
Tests used:
[1] = test system: Mus musculus; test: Anxiolytic activity against CF1 mouse assessed as reduction in number in crossings at 200 mg/kg after 30 mins by hole-board assay; format: functional, organism-based; design: dose 200 mg/kg
Procedure, shortened: (§1)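 Hole-board set 15 cm high and divided into 16 squares, with photocells counting head-dips. Male CF1 mice were dosed i.p. and placed centrally 30 min later under dim light. Over 5 min, head-dips, rearings and squares crossed were counted. Values are mean ± SEM (N = 15), analysed by one-way ANOVA then SNK.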

[2] = test system: Mus musculus; test: Effect on long term memory of CF1 mouse assessed as reduction in latency during aquisition at 7.5 mg/kg by passive avoidance test; format: functional
Procedure, shortened: (§2)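 Step-down inhibitory avoidance in male CF1 mice with i.p. dosing 30 min before training. Stepping down during training gave a 0.3 mA scrambled foot shock for 15 s. The latency to step down during training was recorded, with no exclusion criterion applied. N = 20 per group; values are median (interquartile range).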

[3] = test system: Mus musculus; test: Antidepressant activity in CF1 mouse assessed as decrease in duration of immobility at 7.5 mg/kg during final 4 mins of the 6 mins session by forced swimming test; format: functional
Procedure, shortened: (§3)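 Male adult CF1 mice given i.p. doses in saline (pH 7.0), N = 10. Each mouse swam 6 min in a 30 cm-diameter cylinder holding 20 cm of water at 25 ± 1 °C. Immobility was timed over the last 4 min. Values are mean ± SEM, analysed by ANOVA against saline.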

[4] = test system: Mus musculus; test: Anxiolytic activity against CF1 mouse assessed as suppression of oxotremorine-treated tremors at 10 mg/kg; format: functional, organism-based; design: dose 10 mg/kg
Procedure, shortened: (§4)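 Male CF1 mice were given the test drug i.p. in saline 30 min before oxotremorine 0.5 mg/kg. Each mouse was then placed alone in an acrylic cage for observation of tremor. Values are median (interquartile range), analysed by Kruskal–Wallis then Mann–Whitney U against saline + oxotremorine.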

[5] = test system: Mus musculus; test: Potentiation of pentobarbital-induced sleeping time in CF1 mouse at 100 mg/kg; format: functional, organism-based; design: dose 100 mg/kg
Procedure, shortened: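 Male CF1 mice (N = 9-12) were dosed i.p. and given sodium pentobarbital 40 mg/kg i.p. 30 min later. Sleeping time was recorded as the interval from loss to recovery of the righting reflex. Values are mean ± SEM, analysed by ANOVA against controls.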

[6] = test system: Mus musculus; test: Effect on long term memory of CF1 mouse assessed as reduction in latency during aquisition at 100 mg/kg by passive avoidance test; format: functional; procedure, shortened: as §2
[7] = test system: Mus musculus; test: Effect on long term memory of CF1 mouse assessed as reduction in step down latency at 100 mg/kg by passive avoidance test; format: functional
Procedure, shortened: (§5)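 Step-down inhibitory avoidance in male CF1 mice dosed i.p. immediately after training, during which a 0.3 mA foot shock for 15 s followed stepping down. Test step-down latency was recorded 24 h later without shock, with a 300 s cutoff. N = 20 per group; values are median (interquartile range).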

[8] = test system: Mus musculus; test: Effect on locomotory activity in CF1 mouse assessed as change in spontaneous activity at 0.75 and 0.85 mg/kg; format: functional, organism-based; design: dose 0.85 mg/kg
Procedure, shortened: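 Mice were habituated singly for 10 min in photocell activity cages and then dosed i.p. Diazepam was given in 10% propylene glycol. After 30 min, crossings were recorded for 15 min. n = 10–16, ANOVA then SNK.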

[9] = test system: Mus musculus; test: Effect on short term memory of CF1 mouse assessed as reduction in step down latency at 7.5 mg/kg by passive avoidance test; format: functional
[10] = test system: Mus musculus; test: Antidepressant activity in CF1 mouse assessed as decrease in duration of immobility at 3 mg/kg during final 4 mins of the 6 mins session by forced swimming test; format: functional; procedure, shortened: as §3
[11] = test system: Mus musculus; test: Anxiolytic activity against CF1 mouse assessed as increase in number of head dips at 7.5 mg/kg after 30 mins in presence of ritanserin by hole-board assay; format: functional, organism-based; design: dose 7.5 mg/kg
Procedure, shortened: (§6)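 Male CF1 mice received ritanserin 2 mg/kg i.p. in 10% DMSO 30 min before the test drug at 7.5 mg/kg i.p. The 5 min hole-board session began 30 min later, counting head-dips, crossings and rearings. Values are mean ± SEM (N = 8-14), analysed by ANOVA/SNK.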

[12] = species: Mus musculus; test: Anticonvulsant activity against CF1 mouse assessed as protection against PTZ-induced convulsions for 60 mins; format: functional, organism-based
Procedure, shortened: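 Male adult CF1 mice (n = 10/group) dosed i.p.; 30 min later pentylenetetrazol 88 mg/kg s.c. Each mouse placed alone in an acrylic chamber and watched 60 min for clonic convulsions lasting over 3 s. Read-out is the fraction of mice convulsing, analysed by Fisher's exact test.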

[13] = test system: Mus musculus; test: Effect on short term memory of CF1 mouse assessed as reduction in latency during aquisition at 100 mg/kg by passive avoidance test; format: functional; procedure, shortened: as §2
[14] = test system: Mus musculus; test: Anxiolytic activity against CF1 mouse assessed as increase in latency to enter in the dark compartment 7.5 mg/kg in presence of ritanserin for 5 mins; format: functional, organism-based; design: dose 7.5 mg/kg
Procedure, shortened: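 Male CF1 mice received ritanserin 2 mg/kg i.p. (in 10% DMSO) 30 min before the test drug at 7.5 mg/kg i.p. The light/dark test followed 30 min later, scoring latency to first entry and time in the light compartment. Values are mean ± SEM (N = 8-10), analysed by one-way ANOVA/SNK.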

[15] = test system: Mus musculus; test: Effect on locomotory activity in CF1 mouse assessed as reduction in spontaneous activity at 100 mg/kg; format: functional, organism-based; design: dose 100 mg/kg
Procedure, shortened: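 Male CF1 mice were habituated 10 min in photocell activity cages, then dosed i.p. (n = 10-16). Thirty minutes later crossings were recorded over 15 min. Values are mean ± SEM, analysed by one-way ANOVA then SNK.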

[16] = test system: Mus musculus; test: Anxiolytic activity against CF1 mouse assessed as increase in latency to enter in the dark compartment 7.5 mg/kg for 5 mins; format: functional, organism-based; design: dose 7.5 mg/kg
Procedure, shortened: (§7)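 Light/dark box with a black, room-lit small compartment and a white large compartment lit at 400 lx. Male CF1 mice were acclimated at least 1 h under dim red light and dosed i.p. 30 min before testing. Recorded were latency to first entry and time spent in the light area. Values are mean ± SEM (N = 19-22), analysed by one-way ANOVA then SNK.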

[17] = test system: Mus musculus; test: Anxiolytic activity against CF1 mouse assessed as increase in number of rearings at 15 mg/kg after 30 mins by hole-board assay; format: functional, organism-based; design: dose 15 mg/kg; procedure, shortened: as §1
[18] = test system: Mus musculus; test: Anxiolytic activity against CF1 mouse assessed as increase in time spent in light compartment at 7.5 mg/kg for 5 mins; format: functional, organism-based; design: dose 7.5 mg/kg; procedure, shortened: as §7
[19] = test system: Mus musculus; test: Anxiolytic activity against CF1 mouse assessed as increase in number of crossings at 7.5 mg/kg after 30 mins by hole-board assay; format: functional, organism-based; design: dose 7.5 mg/kg; procedure, shortened: as §1
[20] = test system: Mus musculus; test: Anxiolytic activity against CF1 mouse assessed as increase in number of head dips at 15 mg/kg after 30 mins by hole-board assay; format: functional, organism-based; design: dose 15 mg/kg; procedure, shortened: as §1
[21] = test system: Mus musculus; test: Anxiolytic activity against CF1 mouse assessed as increase in number of head dips at 7.5 mg/kg after 30 mins by hole-board assay; format: functional, organism-based; design: dose 7.5 mg/kg; procedure, shortened: as §1
[22] = test system: Mus musculus; test: Effect on long term memory of CF1 mouse assessed as reduction in step down latency at 7.5 mg/kg by passive avoidance test; format: functional; procedure, shortened: as §5
[23] = test system: Mus musculus; test: Anxiolytic activity against CF1 mouse assessed as reduction in number in head dips at 200 mg/kg after 30 mins by hole-board assay; format: functional, organism-based; design: dose 200 mg/kg; procedure, shortened: as §1
[24] = test system: Mus musculus; test: Anxiolytic activity against CF1 mouse assessed as increase in number of crossings at 15 mg/kg after 30 mins by hole-board assay; format: functional, organism-based; design: dose 15 mg/kg; procedure, shortened: as §1
[25] = test system: Mus musculus; test: Anxiolytic activity against CF1 mouse assessed as suppression of oxotremorine-treated tremors at 100 mg/kg; format: functional, organism-based; design: dose 100 mg/kg; procedure, shortened: as §4
[26] = test system: Mus musculus; test: Anxiolytic activity against CF1 mouse assessed as increase in number of crossings at 7.5 mg/kg after 30 mins in presence of ritanserin by hole-board assay; format: functional, organism-based; design: dose 7.5 mg/kg; procedure, shortened: as §6

COC(=O)C1=CO[C@@H](O[C@H]2O[C@H](CO)[C@@H](O)[C@H](O)[C@H]2O)[C@@H]2C([C@@H]3NCCc4c3[nH]c3ccccc43)=CC[C@H]12 [PSYCHOLLATINE] was tested, and the Activity [1] was “Active”, the Activity [2] was 13.4 s and the Activity [3] was 56.41 s. For the same molecule, the Activity [4] was “Active”, the Activity [5] was “Active” and the Activity [6] was 5 s. For the same molecule, the Activity [7] was 9.5 s, the Activity [8] was “inactive” and the Activity [9] was 9.6 s. The Activity [10] was 48.88 s, the Activity [11] was “inactive” and the Activity [12] was “inactive”. For the same molecule, the Activity [13] was 6.8 s, the Activity [14] was “inactive” and the Activity [15] was “Active”. For the same molecule, the Activity [16] was “Active”, the Activity [17] was “Active” and the Activity [18] was “Active”. The Activity [19] was “Active”, the Activity [20] was “Active” and the Activity [21] was “Active”. For the same molecule, the Activity [22] was 13.1 s, the Activity [23] was “Active” and the Activity [24] was “Active”. For the same molecule, the Activity [25] was “Active” and the Activity [26] was “inactive”.

From ChEMBL document CHEMBL1158703, “Psychopharmacological profile of the alkaloid psychollatine as a 5HT2A/C serotonin modulator” (2005)
